Assay results as given in ChEMBL document CHEMBL1121432, “Tricyclics with analgesic and antidepressant activity. 1. [[(Alkylamino)ethyl]thio]dibenz[b,f]oxepins and 10,11-dihydro derivatives” (1980).

How the values were obtained:
Format in all cases: functional
Mus musculus [1] = test: Anticonvulsant activity to prevent pentamethylenetetrazole (MTZ) induced lethality in mice after oral administration
Mus musculus [2] = test: Antipsychotic activity to prevent amphetamine induced lethality in mice after oral administration
Outline: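 Male CD-1 mice in groups of ten, 18-28 g, dosed orally; controls got distilled water-Tween 80. d-Amphetamine sulfate 21 mg/kg sc 60 min post-drug, then aggregated five per wire cage at 80-84 °F. Dead mice replaced by marked untreated mice every 15 min. Deaths counted at 5 h post-amphetamine.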

Mus musculus [3] = test: Analgesic activity for the inhibition of phenylquinone induced writhing (PQW) after subcutaneous administration to mice; conditions: sc
Mus musculus [4] = test: Delay in response to noxious heat stimuli in mice by tail flick method after subcutaneous administration; conditions: sc
Mus musculus [5] = test: Antidepressant activity to prevent tetrabenazine induced ptosis (TBZ) in mice after intraperitoneal administration; conditions: ip
Mus musculus [6] = test: Tested for analgesic activity for the inhibition of phenylquinone induced writhing (PQW) after oral administration to mice
Mus musculus [7] = test: Tested for antipsychotic activity to prevent amphetamine induced lethality in mice after intraperitoneal administration; conditions: ip
Outline: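 Male CD-1 mice in groups of ten, 18-28 g, dosed ip; controls got distilled water-Tween 80. d-Amphetamine sulfate 21 mg/kg sc 60 min later, then aggregated five per wire cage at 80-84 °F. Dead mice replaced by marked untreated mice every 15 min. Deaths counted at 5 h post-amphetamine.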

SMILES	ED50 (Mus musculus [1])	ED50 (Mus musculus [2])	ED50 (Mus musculus [3])	ED50 (Mus musculus [4])	ED50 (Mus musculus [5])	ED50 (Mus musculus [6])	ED50 (Mus musculus [7])
CN1C(=O)CN=C(c2ccccc2)c2cc(Cl)ccc21 [DIAZEPAM]	1.4 mg/kg	> 20 mg/kg					
CN(C)CCSC1=Cc2ccccc2Oc2ccc(F)cc21	> 50 mg/kg	> 20 mg/kg	10.3 mg/kg	23.9 mg/kg			
CCN(C)CCSC1=Cc2ccccc2Oc2ccc(SC)cc21	> 50 mg/kg	> 20 mg/kg	25 mg/kg	> 25 mg/kg			
CN1CC[C@]23c4c5ccc(O)c4O[C@H]2[C@@H](O)C=C[C@H]3[C@H]1C5 [MORPHINE]	> 25 mg/kg	> 20 mg/kg	0.36 mg/kg		8.1 mg/kg		
CN(C)CCCN1c2ccccc2Sc2ccc(Cl)cc21 [CHLORPROMAZINE]	> 50 mg/kg	2.8 mg/kg					
CCN(CC)CCSC1Cc2ccccc2Oc2ccccc21 (stereo not given)	> 50 mg/kg	> 20 mg/kg	6.9 mg/kg	> 25 mg/kg	> 20 mg/kg		
C1=C(SCCNCCc2ccccc2)c2ccccc2Oc2ccccc21	> 50 mg/kg	> 20 mg/kg	13.6 mg/kg	> 25 mg/kg	> 20 mg/kg		
Fc1ccc2c(c1)C(SCCNCCc1ccccc1)Cc1ccccc1O2 (stereo not given)	> 50 mg/kg	> 20 mg/kg	> 10 mg/kg	> 25 mg/kg			
CCN(CC)CCSC1Cc2ccccc2Oc2ccc(Cl)cc21 (stereo not given)	> 50 mg/kg		14.8 mg/kg	> 25 mg/kg	> 20 mg/kg		
CNCCSC1=Cc2ccccc2Oc2ccc(Cl)cc21	> 50 mg/kg	> 20 mg/kg	16 mg/kg	> 25 mg/kg	5.9 mg/kg		
CC(C)=CCN1CC[C@]2(C)c3cc(O)ccc3C[C@H]1[C@H]2C [(+)-PENTAZOCINE]	> 25 mg/kg	> 20 mg/kg	2.4 mg/kg	14.6 mg/kg			
CNCCSC1=Cc2ccccc2Oc2ccc(SC)cc21	> 50 mg/kg	> 20 mg/kg	< 25 mg/kg	> 25 mg/kg	6.1 mg/kg		
CN(C)CCSC1Cc2ccccc2Oc2ccc(Cl)cc21 (stereo not given)	30 mg/kg		< 25 mg/kg	> 25 mg/kg			
CNCCSC1=Cc2ccccc2Oc2ccc(F)cc21 [FLURADOLINE]	> 50 mg/kg	> 50 mg/kg		11.3 mg/kg	0.32 mg/kg	24.7 mg/kg	
CSc1ccc2c(c1)C(SCCN(C)C)=Cc1ccccc1O2	> 50 mg/kg	> 20 mg/kg	5.3 mg/kg	14.1 mg/kg	9.4 mg/kg		
Fc1ccc2c(c1)C(SCCNCC1CC1)Cc1ccccc1O2 (stereo not given)	> 50 mg/kg	> 20 mg/kg	10.7 mg/kg	> 25 mg/kg	> 20 mg/kg		
CSc1ccc2c(c1)C(SCCN(C)C)Cc1ccccc1O2 (stereo not given)	> 50 mg/kg	> 20 mg/kg	10.4 mg/kg	> 25 mg/kg	16 mg/kg		
CCN(CC)CCSC1=Cc2ccccc2Oc2ccccc21	> 50 mg/kg	> 20 mg/kg	25 mg/kg	> 25 mg/kg	> 20 mg/kg		
C1=C(SCCN2CCOCC2)c2ccccc2Oc2ccccc21	> 50 mg/kg		> 25 mg/kg	> 25 mg/kg			
CNCCSC1Cc2ccccc2Oc2ccc(Cl)cc21 (stereo not given)	< 50 mg/kg	> 20 mg/kg	5.3 mg/kg	22.4 mg/kg	1.5 mg/kg	11.3 mg/kg	
CNCCSC1Cc2ccccc2Oc2ccc(F)cc21 (stereo not given)	31.6 mg/kg	> 20 mg/kg		5.1 mg/kg	0.8 mg/kg		

SMILES	ED50 (Mus musculus [1])	ED50 (Mus musculus [2])	ED50 (Mus musculus [3])	ED50 (Mus musculus [4])	ED50 (Mus musculus [5])	ED50 (Mus musculus [6])	ED50 (Mus musculus [7])
CNCCSC1Cc2ccccc2Oc2ccccc21 (stereo not given)	50 mg/kg	> 20 mg/kg	4.8 mg/kg	11.6 mg/kg	0.9 mg/kg		
CSc1ccc2c(c1)C(SCCN(C(C)C)C(C)C)=Cc1ccccc1O2	> 50 mg/kg		> 25 mg/kg	> 25 mg/kg	25 mg/kg		
c1ccc2c(c1)CC(SCCN1CCOCC1)c1ccccc1O2 (stereo not given)	> 50 mg/kg	> 20 mg/kg	< 25 mg/kg	> 25 mg/kg	> 20 mg/kg		
CN(C)CCSC1Cc2ccccc2Oc2ccc(F)cc21 (stereo not given)	52.3 mg/kg	> 20 mg/kg		7.9 mg/kg	2 mg/kg		
CCN(C)CCSC1=Cc2ccccc2Oc2ccccc21	> 50 mg/kg		25 mg/kg	> 25 mg/kg	20 mg/kg		
Br.CCN(CC)CCSC1Cc2ccccc2Oc2ccc(SC)cc21 (stereo not given)	> 50 mg/kg	> 20 mg/kg	25 mg/kg	> 25 mg/kg	> 20 mg/kg		
CCN(CC)CCSC1=Cc2ccccc2Oc2ccc(SC)cc21	> 50 mg/kg	> 20 mg/kg	> 25 mg/kg	> 25 mg/kg	> 20 mg/kg		
Br.CN1CCN(CCSC2Cc3ccccc3Oc3ccccc32)CC1 (stereo not given)	> 50 mg/kg		6.3 mg/kg	> 25 mg/kg	> 20 mg/kg		
O=C(c1ccc(F)cc1)C1CCN(CCSC2Cc3ccccc3Oc3ccccc32)CC1 (stereo not given)	> 50 mg/kg	> 20 mg/kg	10.9 mg/kg	> 25 mg/kg	> 20 mg/kg	9.5 mg/kg	
CNCCSC1=Cc2ccccc2Oc2ccccc21	50 mg/kg			11.6 mg/kg			> 20 mg/kg
CN(C)CCCN1c2ccccc2CCc2ccccc21 [IMIPRAMINE]	50 mg/kg	> 20 mg/kg	11 mg/kg	> 25 mg/kg	1.3 mg/kg		
CN(CCSC1=Cc2ccccc2Oc2ccccc21)CC1CC1	> 50 mg/kg		6 mg/kg	> 25 mg/kg	> 20 mg/kg		
C#CCN(C)CCSC1=Cc2ccccc2Oc2ccccc21	> 50 mg/kg		25 mg/kg	> 25 mg/kg	12.2 mg/kg		
C=CCNCCSC1Cc2ccccc2Oc2ccc(F)cc21 (stereo not given)	> 50 mg/kg	> 20 mg/kg	10.6 mg/kg	> 25 mg/kg	3.5 mg/kg		
CN(C)CCSC1=Cc2ccccc2Oc2ccccc21	50 mg/kg	> 20 mg/kg	5.8 mg/kg	> 25 mg/kg	8.4 mg/kg		
CCNCCSC1Cc2ccccc2Oc2ccccc21 (stereo not given)	> 50 mg/kg		6.6 mg/kg	> 25 mg/kg	20 mg/kg		
c1ccc(CCNCCSC2Cc3ccccc3Oc3ccccc32)cc1 (stereo not given)	> 50 mg/kg	23 mg/kg	9.3 mg/kg	> 25 mg/kg	> 20 mg/kg		
CN(C)CCSC1=Cc2ccccc2Oc2ccc(Cl)cc21	> 50 mg/kg	> 20 mg/kg	> 25 mg/kg	> 25 mg/kg	> 20 mg/kg		
CNCCSC1Cc2ccccc2Oc2ccc(SC)cc21 (stereo not given)	50 mg/kg	> 20 mg/kg	6.4 mg/kg	> 25 mg/kg	12.7 mg/kg		
CN(C)CCSC1Cc2ccccc2Oc2ccccc21 (stereo not given)	50 mg/kg	> 20 mg/kg	> 25 mg/kg	> 25 mg/kg			
